Assay results reported in PMC7610841 (Nature, 2020).

The molecules below were run on extracellular Wingless (assay: In vivo trapping of endogenous extracellular Wingless in wing discs). Settings: overexpressed with ptc-gal4 in wing discs; extracellular Wingless staining.
Parameters: species or system Drosophila
Method in brief: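 HA-tagged wild-type or point-mutant Dlp/Dally transgenes (attP2 landing site) driven by ptc-gal4, crossed at 25°C. Wing discs immunostained for extracellular Wingless using an extracellular staining protocol, DAPI-mounted and imaged on a confocal microscope. Three independent repeats.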

Molecule	trapping of endogenous Wingless
Dlp[F172T, F195Y]: Dlp mutant replacing hydrophobic residues with polar ones (protein, left off: HA, end not stated, kept) MLHQQQQQQHLHCRRKATATTTARLVIFSSPLLLLLLTTHLPPTLQADNGPAPQVAALAAPNPAGGVAGSSIIDQFSPNCSAVTHIFQARGIDAIEIPQKPSNERVLRYCESPSVGTCCTYNMETRMAMQSRQQLEGHTKDQISRMSGILGSKATKFKDIFTALLKESRTQTNSMFIRTYGVIYERNSYVFSDLYKELETYFANGRVDLLEVMDKFFNTLYQKMFTVLNTQYTFDENYMRCVSEHMKELKPFGDVPDKLSVQIKRSFVATRTYGQALTTASEVAKKVLNVRLNADCTGALTKMQHCGACKGYTEKPCTNYCVNVIKGCLHYQHEFDSEWENFAMAMDKVAERLLGSFNIVMVVEPLNIKISEAIMNFQDSGQDITNRVFQGCGRPKLKKMKRSISPKLQGVQILNARSPVEADTLDIDETLDEAIVLRERRAAEPGSQETSAQQSQEQGVGKSGNGGGGGGGNNRRQQQRRKQQQQRRKQQNNRDDNDDDDNESGGGREPILDRIVRDIRQRVKDYKKFWSNLPHSVCSNEDIASSSDVDGMCWNGHTIDRYMHSITTEHGSNPEFTGNPASTKQTAQMASQLSHLKNAIVHLRNAYNGQDVEWSEQEELPYAGSGAGSGSGSEDDEDDDEGSGLGPFEPSHKPDVERPSVDADNDDDEDAGGRGHMPTHTSRPTSGVDDKNPLIHTTHFDQDHNDLDEDHRQLDEDEDTDAGHDGANDNRSSDAPEKMTLRRALVVYLLPLYMAWFGGVCADLL	reduced trapping, though not completely
Dlp[R169E, T170N, Q171M, F172T]: Dlp mutant introducing the putative glycosylation site of Dally (protein, left off: HA, end not stated, kept) MLHQQQQQQHLHCRRKATATTTARLVIFSSPLLLLLLTTHLPPTLQADNGPAPQVAALAAPNPAGGVAGSSIIDQFSPNCSAVTHIFQARGIDAIEIPQKPSNERVLRYCESPSVGTCCTYNMETRMAMQSRQQLEGHTKDQISRMSGILGSKATKFKDIFTALLKESENMTNSMFIRTYGVIYERNSYVFSDLFKELETYFANGRVDLLEVMDKFFNTLYQKMFTVLNTQYTFDENYMRCVSEHMKELKPFGDVPDKLSVQIKRSFVATRTYGQALTTASEVAKKVLNVRLNADCTGALTKMQHCGACKGYTEKPCTNYCVNVIKGCLHYQHEFDSEWENFAMAMDKVAERLLGSFNIVMVVEPLNIKISEAIMNFQDSGQDITNRVFQGCGRPKLKKMKRSISPKLQGVQILNARSPVEADTLDIDETLDEAIVLRERRAAEPGSQETSAQQSQEQGVGKSGNGGGGGGGNNRRQQQRRKQQQQRRKQQNNRDDNDDDDNESGGGREPILDRIVRDIRQRVKDYKKFWSNLPHSVCSNEDIASSSDVDGMCWNGHTIDRYMHSITTEHGSNPEFTGNPASTKQTAQMASQLSHLKNAIVHLRNAYNGQDVEWSEQEELPYAGSGAGSGSGSEDDEDDDEGSGLGPFEPSHKPDVERPSVDADNDDDEDAGGRGHMPTHTSRPTSGVDDKNPLIHTTHFDQDHNDLDEDHRQLDEDEDTDAGHDGANDNRSSDAPEKMTLRRALVVYLLPLYMAWFGGVCADLL	reduced trapping, though not completely
Dally[E149R, N150T, M151Q, T152F]: Dally mutant removing predicted glycosylation site and restoring hydrophobic F (protein, left off: HA, end not stated, kept) KHLDLDGIHHHQHHLHSATTHHRRRLQRDSRAKDAVGGSTHQCDAVKSYFESIDIKSSGTYSEKGAICGGNCCNNATELELRDKAAGMFEQLLHHHTSSLRGVLETNAKQFQSHVLELAQISRTQFHSLFSKVYTRMVPSSRMMIHQLYTEIMNHLIYTSNYTNSNGQLGRRGIGSVQSNLEEAVRHFFVQLFPVAYHQMVHLSKNNLGDLHEDYVNCLQHNFDEMHPFGDIPQQVQSNLGKSVHMSNVFMNALLQAAEVLSEADALYGEQLTDTCKLHLLKMHYCPNCNGHHSSSRSETKLCYGYCKNVMRGCSAEYAGLLDSPWSGVVDSLNNLVTTHILSDTGIINVIKHLQTYFSEAIMAAMHNGPELEKKVKKTCGTPSLTPYSSGEPDARPPPHKNNVKWATDPDPGMVLFLSTIDKSKEFYTTIVDNFCDEQQHSRDDHSCWSGDRFGDYTQLLINPGTDSQRYNPEVPFNAKAQTGKLNELVDKLFKIRKSIGAAAPSNSIQATHDIQNDMGEGSGGGEGQIGDDEEEYGGAHGSGDGSGDGPHTPIEESEGTTTNEVESRDSGKTSG	did not confer lipid-binding activity
Dlp[N367C, M175C]^ΔGPI: Dlp mutant with engineered disulphide bridge locking closed, apo conformation (protein, left off: V5, C-terminal, kept) PQVAALAAPNPAGGVAGSSIIDQFSPNCSAVTHIFQARGIDAIEIPQKPSNERVLRYCESPSVGTCCTYNMETRMAMQSRQQLEGHTKDQISRMSGILGSKATKFKDIFTALLKESRTQFNSCFIRTYGVIYERNSYVFSDLFKELETYFANGRVDLLEVMDKFFNTLYQKMFTVLNTQYTFDENYMRCVSEHMKELKPFGDVPDKLSVQIKRSFVATRTYGQALTTASEVAKKVLNVRLNADCTGALTKMQHCGACKGYTEKPCTNYCVNVIKGCLHYQHEFDSEWENFAMAMDKVAERLLGSFNIVMVVEPLCIKISEAIMNFQDSGQDITNRVFQGCGRPKLKKMKRSISPKLQGVQILNARSPVEADTLDIDETLDEAIVLRERRAAEPGSQETSAQQSQEQGVGKSGNGGGGGGGNNRRQQQRRKQQQQRRKQQNNRDDNDDDDNESGGGREPILDRIVRDIRQRVKDYKKFWSNLPHSVCSNEDIASSSDVDGMCWNGHTIDRYMHSITTEHGSNPEFTGNPASTKQTAQMASQLSHLKNAIVHLRNAYNGQDVEWSEQEELPYAGSGAGSGSGSEDDEDDDEGSGLGPFEPSHKPDVERPSVDADNDDDEDAGGRGHMPTHTSRPTSGVDDKNPLIHTTHFDQDHNDLDEDHRQLDEDEDTDAG	no in vivo trapping activity
Dlp[S168M]^ΔGPI: Dlp mutant with bulky residue at cavity entrance; HA form used in discs (protein, left off: V5, C-terminal, kept) PQVAALAAPNPAGGVAGSSIIDQFSPNCSAVTHIFQARGIDAIEIPQKPSNERVLRYCESPSVGTCCTYNMETRMAMQSRQQLEGHTKDQISRMSGILGSKATKFKDIFTALLKEMRTQFNSMFIRTYGVIYERNSYVFSDLFKELETYFANGRVDLLEVMDKFFNTLYQKMFTVLNTQYTFDENYMRCVSEHMKELKPFGDVPDKLSVQIKRSFVATRTYGQALTTASEVAKKVLNVRLNADCTGALTKMQHCGACKGYTEKPCTNYCVNVIKGCLHYQHEFDSEWENFAMAMDKVAERLLGSFNIVMVVEPLNIKISEAIMNFQDSGQDITNRVFQGCGRPKLKKMKRSISPKLQGVQILNARSPVEADTLDIDETLDEAIVLRERRAAEPGSQETSAQQSQEQGVGKSGNGGGGGGGNNRRQQQRRKQQQQRRKQQNNRDDNDDDDNESGGGREPILDRIVRDIRQRVKDYKKFWSNLPHSVCSNEDIASSSDVDGMCWNGHTIDRYMHSITTEHGSNPEFTGNPASTKQTAQMASQLSHLKNAIVHLRNAYNGQDVEWSEQEELPYAGSGAGSGSGSEDDEDDDEGSGLGPFEPSHKPDVERPSVDADNDDDEDAGGRGHMPTHTSRPTSGVDDKNPLIHTTHFDQDHNDLDEDHRQLDEDEDTDAG	retained some activity
